Measurements: ChEMBL document CHEMBL1133154, “Inhibition of inducible nitric oxide synthase by acetamidine derivatives of hetero-substituted lysine and homolysine” (Bioorg Med Chem Lett, 2000)

Key:
[1] = biological target: Nitric oxide sythases; iNOS & nNOS (Homo sapiens) (UniProt P29475+P35228); test: Ratio of binding to Neuronal nitric oxide synthase and Inducible nitric oxide synthase; type: protein assay
Nitric oxide synthase 3 [2] = biological target: T1, Nitric oxide synthase 3 (Homo sapiens, UniProt P29474); test: Concentration required for inhibition of endothelial Nitric Oxide Synthase in human
T1 sequence (P29474 whole entry): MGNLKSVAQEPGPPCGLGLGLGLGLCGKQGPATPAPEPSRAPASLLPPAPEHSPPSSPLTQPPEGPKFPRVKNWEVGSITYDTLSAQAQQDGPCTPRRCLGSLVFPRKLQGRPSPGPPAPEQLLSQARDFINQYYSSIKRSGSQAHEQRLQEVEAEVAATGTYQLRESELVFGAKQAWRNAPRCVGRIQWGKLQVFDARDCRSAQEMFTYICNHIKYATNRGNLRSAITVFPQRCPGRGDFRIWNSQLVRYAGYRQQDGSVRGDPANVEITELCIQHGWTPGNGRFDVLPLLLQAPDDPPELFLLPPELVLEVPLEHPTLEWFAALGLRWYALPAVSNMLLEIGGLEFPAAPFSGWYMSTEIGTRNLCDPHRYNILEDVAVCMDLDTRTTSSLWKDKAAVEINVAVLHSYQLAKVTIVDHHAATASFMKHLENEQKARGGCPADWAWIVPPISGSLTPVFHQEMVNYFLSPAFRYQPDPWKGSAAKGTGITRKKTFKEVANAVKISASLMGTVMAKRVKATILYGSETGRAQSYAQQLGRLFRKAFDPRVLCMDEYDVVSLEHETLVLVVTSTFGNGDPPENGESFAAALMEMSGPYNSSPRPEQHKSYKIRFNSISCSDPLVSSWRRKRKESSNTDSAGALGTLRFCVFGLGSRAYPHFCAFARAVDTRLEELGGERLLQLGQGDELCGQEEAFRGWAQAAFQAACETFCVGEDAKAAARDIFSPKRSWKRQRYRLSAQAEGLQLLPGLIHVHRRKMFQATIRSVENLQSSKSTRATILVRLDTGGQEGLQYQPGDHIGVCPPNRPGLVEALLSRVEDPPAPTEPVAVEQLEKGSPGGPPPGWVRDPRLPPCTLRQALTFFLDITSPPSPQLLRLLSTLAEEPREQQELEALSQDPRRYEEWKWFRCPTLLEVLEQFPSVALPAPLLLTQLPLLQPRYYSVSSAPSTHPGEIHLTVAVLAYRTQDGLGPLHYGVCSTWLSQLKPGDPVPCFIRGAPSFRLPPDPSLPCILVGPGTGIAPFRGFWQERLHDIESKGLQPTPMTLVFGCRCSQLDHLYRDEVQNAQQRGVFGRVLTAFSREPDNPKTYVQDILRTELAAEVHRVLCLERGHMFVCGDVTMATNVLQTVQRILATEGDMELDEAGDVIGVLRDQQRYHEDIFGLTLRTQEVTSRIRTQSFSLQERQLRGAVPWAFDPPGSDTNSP
Summary of the method: (§1)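 Recombinant human NOS enzymes (endothelial or neuronal isoform) were tested in an oxyhaemoglobin assay. Readings were taken 15–30 min after inhibitor addition so that time-dependent inhibition could develop, and IC50 values were derived from those readings.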

Nitric oxide synthase 1 [3] = biological target: T2, Nitric oxide synthase 1 (Homo sapiens, UniProt P29475); test: Inhibition of human neuronal Nitric Oxide Synthase
T2 sequence (P29475 whole entry): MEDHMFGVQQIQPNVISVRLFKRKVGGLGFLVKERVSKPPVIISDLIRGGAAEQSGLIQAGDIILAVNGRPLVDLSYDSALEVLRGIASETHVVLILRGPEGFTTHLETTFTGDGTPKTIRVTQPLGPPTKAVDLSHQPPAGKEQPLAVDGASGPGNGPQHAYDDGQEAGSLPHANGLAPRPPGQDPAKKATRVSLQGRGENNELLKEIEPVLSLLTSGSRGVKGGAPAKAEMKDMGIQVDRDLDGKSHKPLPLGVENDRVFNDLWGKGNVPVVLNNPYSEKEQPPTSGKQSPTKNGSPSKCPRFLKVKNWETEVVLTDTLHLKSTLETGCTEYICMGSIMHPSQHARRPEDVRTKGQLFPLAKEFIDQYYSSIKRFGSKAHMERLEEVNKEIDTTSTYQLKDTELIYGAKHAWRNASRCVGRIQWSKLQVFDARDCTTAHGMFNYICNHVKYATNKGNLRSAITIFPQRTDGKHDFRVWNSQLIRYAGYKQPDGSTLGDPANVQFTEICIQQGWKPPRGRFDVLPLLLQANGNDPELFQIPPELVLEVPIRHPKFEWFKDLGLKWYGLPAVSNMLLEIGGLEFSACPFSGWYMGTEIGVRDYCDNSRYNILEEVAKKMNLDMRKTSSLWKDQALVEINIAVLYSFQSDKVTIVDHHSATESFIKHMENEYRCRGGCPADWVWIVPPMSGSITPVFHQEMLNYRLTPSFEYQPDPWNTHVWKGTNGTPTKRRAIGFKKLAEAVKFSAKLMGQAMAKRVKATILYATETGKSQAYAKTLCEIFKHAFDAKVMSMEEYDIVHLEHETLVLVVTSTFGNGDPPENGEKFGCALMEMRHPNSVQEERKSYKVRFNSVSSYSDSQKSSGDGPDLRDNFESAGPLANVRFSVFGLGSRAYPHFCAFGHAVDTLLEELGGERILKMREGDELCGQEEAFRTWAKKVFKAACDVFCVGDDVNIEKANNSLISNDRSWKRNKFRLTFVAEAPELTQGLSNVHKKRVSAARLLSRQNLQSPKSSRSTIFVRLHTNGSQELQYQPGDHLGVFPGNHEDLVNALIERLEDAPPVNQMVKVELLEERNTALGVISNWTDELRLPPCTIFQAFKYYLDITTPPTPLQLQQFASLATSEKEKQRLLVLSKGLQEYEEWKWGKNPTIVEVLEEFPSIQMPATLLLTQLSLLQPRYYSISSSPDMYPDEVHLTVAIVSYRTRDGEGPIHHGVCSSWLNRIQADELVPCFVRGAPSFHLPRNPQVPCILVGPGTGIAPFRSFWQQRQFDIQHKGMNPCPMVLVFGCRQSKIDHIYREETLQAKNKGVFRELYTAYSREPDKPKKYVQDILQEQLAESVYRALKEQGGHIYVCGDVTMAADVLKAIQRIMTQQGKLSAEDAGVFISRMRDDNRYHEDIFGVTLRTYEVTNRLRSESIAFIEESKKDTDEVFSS

[4] = biological target: Nitric oxide synthase (inducible and endothelial) (Homo sapiens) (UniProt P35228+P29474); test: Ratio of Endothelial Nitric Oxide Synthase to Inducible nitric oxide synthase; type: protein assay
[5] = biological target: Nitric oxide synthase, inducible (Homo sapiens, UniProt P35228); test: Inhibition of human inducible nitric oxide synthase
Chain of Nitric oxide synthase, inducible (P35228 whole entry): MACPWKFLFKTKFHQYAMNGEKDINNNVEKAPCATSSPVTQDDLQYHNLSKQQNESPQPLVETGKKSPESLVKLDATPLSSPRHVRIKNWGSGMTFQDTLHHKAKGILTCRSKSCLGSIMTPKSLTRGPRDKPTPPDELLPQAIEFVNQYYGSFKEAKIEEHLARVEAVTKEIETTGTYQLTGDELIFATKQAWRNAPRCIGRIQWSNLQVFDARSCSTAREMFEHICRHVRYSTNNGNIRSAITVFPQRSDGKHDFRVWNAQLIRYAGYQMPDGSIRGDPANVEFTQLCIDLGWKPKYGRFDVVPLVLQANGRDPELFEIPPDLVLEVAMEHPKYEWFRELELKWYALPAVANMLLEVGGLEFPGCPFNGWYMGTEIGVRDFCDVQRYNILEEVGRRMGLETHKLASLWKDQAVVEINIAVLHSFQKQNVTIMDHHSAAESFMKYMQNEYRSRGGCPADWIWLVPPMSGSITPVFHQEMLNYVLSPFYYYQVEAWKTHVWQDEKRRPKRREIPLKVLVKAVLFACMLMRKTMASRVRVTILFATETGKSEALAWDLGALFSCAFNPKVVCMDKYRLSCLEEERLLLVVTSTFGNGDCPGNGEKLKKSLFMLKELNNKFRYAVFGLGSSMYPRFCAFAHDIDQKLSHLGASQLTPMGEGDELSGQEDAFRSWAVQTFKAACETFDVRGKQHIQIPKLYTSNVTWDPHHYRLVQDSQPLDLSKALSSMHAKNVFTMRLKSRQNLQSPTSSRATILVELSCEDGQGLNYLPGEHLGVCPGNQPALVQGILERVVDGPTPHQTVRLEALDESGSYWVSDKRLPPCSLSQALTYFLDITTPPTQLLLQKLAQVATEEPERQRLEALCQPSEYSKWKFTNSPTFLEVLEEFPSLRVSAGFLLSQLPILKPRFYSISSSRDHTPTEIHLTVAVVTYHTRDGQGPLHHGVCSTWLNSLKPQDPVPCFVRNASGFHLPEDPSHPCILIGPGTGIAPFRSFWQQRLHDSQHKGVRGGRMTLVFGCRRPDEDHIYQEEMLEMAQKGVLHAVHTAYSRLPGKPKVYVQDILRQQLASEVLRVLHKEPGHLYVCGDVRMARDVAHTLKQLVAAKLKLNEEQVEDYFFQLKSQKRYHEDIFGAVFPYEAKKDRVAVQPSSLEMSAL

Nitric oxide synthase 3 [6] = biological target: T1, Nitric oxide synthase 3; test: Inhibition of human endothelial Nitric Oxide Synthase
Nitric oxide synthase 1 [7] = biological target: T2, Nitric oxide synthase 1; test: Concentration required for inhibition of neuronal Nitric Oxide Synthase in human; summary of the method: as §1

Chain of Nitric oxide sythases; iNOS & nNOS (Homo sapiens) (P29475 whole entry, looked up): as the sequence (P29475 whole entry) above
Chain of Nitric oxide sythases; iNOS & nNOS (Homo sapiens) (P35228 whole entry, looked up): as the sequence (P35228 whole entry) above

Structure (SMILES)	Ratio [1]	IC50 (Nitric oxide synthase 3 [2]) [µM]	IC50 (Nitric oxide synthase 1 [3]) [µM]	Ratio [4]	IC50 [5] [µM]	IC50 (Nitric oxide synthase 3 [6]) [µM]	IC50 (Nitric oxide synthase 1 [7]) [µM]
CC(=N)NCCSC[C@@H](N)C(=O)O	19	40	13.2	57	0.7	–	–
CC(=N)NCCSCC[C@@H](N)C(=O)O	> 17	–	> 100	> 17	5.9	> 100	–
CC(=N)NCCCS(=O)(=O)C[C@H](N)C(=O)O	–	–	> 100	–	> 100	> 100	–
CC(=N)NCCSC[C@H](N)C(=O)O	10	–	53	> 18	5.4	> 100	–
CC(=N)NCCS(=O)(=O)C[C@@H](N)C(=O)O	78	–	630	> 125	8	> 1000	–
CC(=N)NCCCC[C@@H](N)C(=O)O	23	–	37	49	1.6	78	–
CC(=N)NCCOCCC(N)C(=O)O (stereo not given)	5	–	6	51	1.4	72	–
CC(=N)NCCSCC[C@H](N)C(=O)O [GW-274150]	104	–	145	333	1.4	466	–
CC(=N)NCC[S+]([O-])C[C@@H](N)C(=O)O (stereo not given in full)	9	–	68	19	8	155	–
CC(=N)NCCCCCC(N)C(=O)O (stereo not given)	> 5	–	> 100	> 5	20	> 100	–
CC(=N)NCCS(=O)(=O)CCC(N)C(=O)O (stereo not given)	–	–	–	–	> 100	> 100	> 100
CC(=N)NCC[S+]([O-])CCC(N)C(=O)O (stereo not given)	–	–	> 100	–	> 100	> 100	–
CC(=N)NCCCOC[C@H](N)C(=O)O	–	–	> 100	–	> 100	> 100	–
CC(=N)NCCOC[C@H](N)C(=O)O	10	–	11.6	11	1.2	13	–
CC(=N)NCCCSC[C@H](N)C(=O)O	–	–	> 100	–	62	> 100	–
